Tests used:
[1] = Residual glucose-induced insulin secretion in Wistar rat pancreatic islets at 1 uM incubated for 90 mins in presence of 16.7 mM glucose by radioimmunological assay relative to control; details: Pancreatic islet, 1.5 h
[2] = test system: Aorta; experiment: Myorelaxant activity in aortic rings isolated from Wistar rat assessed as reduction in KCl-induced contractions measured after 60 mins in presence of 80 mM KCl by force-displacement transducer; type: functional, tissue-based; details: 1 h, in the assay text read “30 mM KCl” for “80 mM KCl”
In short: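 Endothelium-free rat aorta rings were contracted with 30 mM or 80 mM K+, with 1 or 10 μM glibenclamide present for some 30 mM series. Agent was applied cumulatively. EC50 is the concentration giving 50% relaxation of the KCl-induced contraction, reported as mean ± SEM (n).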

[3] = Residual glucose-induced insulin secretion in Wistar rat pancreatic islets at 10 uM incubated for 90 mins in presence of 16.7 mM glucose by radioimmunological assay relative to control; details: Pancreatic islet, 1.5 h

EC50 [2] [µM] | Structure (SMILES) | residual insulin secretion at 1 µM [1] [%] | residual insulin secretion at 10 µM [3] [%]
21.2 | CCOC(=O)Nc1ccc2c(c1)C(NC(=O)Nc1ccc(Cl)cc1)CC(C)(C)O2 (racemic) | 92.1 | 49.9
11 | CC(C)OC(=O)Nc1ccc2c(c1)C(NC(=S)Nc1cccc(Cl)c1)CC(C)(C)O2 (racemic) | 81.5 | 19.3
> 30 | COC(=O)Nc1ccc2c(c1)C(NC(=O)Nc1ccc(C#N)cc1)CC(C)(C)O2 (racemic) | 89.7 | 36.9
> 30 | COC(=O)Nc1ccc2c(c1)C(NC(=S)Nc1ccc(C#N)cc1)CC(C)(C)O2 (racemic) | 93.8 | 27.8
22.7 | CCOC(=O)Nc1ccc2c(c1)C(NC(=S)Nc1cccc(Cl)c1)CC(C)(C)O2 (racemic) | 73.7 | 21.5
18.7 | CC(C)(C)OC(=O)Nc1ccc2c(c1)C(NC(=O)Nc1cccc(Cl)c1)CC(C)(C)O2 (racemic) | 86.4 | 11
8.9 | CCOC(=O)Nc1ccc2c(c1)C(NC(=S)Nc1ccc(Cl)cc1)CC(C)(C)O2 (racemic) | 78.4 | 22
9.4 | CC(C)(C)OC(=O)Nc1ccc2c(c1)C(NC(=O)Nc1ccc(Cl)cc1)CC(C)(C)O2 (racemic) | 86.1 | 36.4
24.4 | COC(=O)Nc1ccc2c(c1)C(NC(=S)Nc1ccc(Cl)cc1)CC(C)(C)O2 (racemic) | 84.9 | 22.8
46.2 | CC(C)OC(=O)Nc1ccc2c(c1)C(NC(=O)Nc1ccc(Cl)cc1)CC(C)(C)O2 (racemic) | 92.3 | 48.7
12.3 | CCOC(=O)Nc1ccc2c(c1)C(NC(=S)Nc1cccc(C#N)c1)CC(C)(C)O2 (racemic) | 77.6 | 14.8
> 30 | COC(=O)Nc1ccc2c(c1)C(NC(=O)Nc1cccc(Cl)c1)CC(C)(C)O2 (racemic) | 92 | 35.7
 | CC1=Nc2ccc(Cl)cc2S(=O)(=O)N1 [DIAZOXIDE] | 91 | 80.8
13.1 | CCOC(=O)Nc1ccc2c(c1)C(NC(=O)Nc1cccc(Cl)c1)CC(C)(C)O2 (racemic) | 82.8 | 36.1
12.1 | CC(C)OC(=O)Nc1ccc2c(c1)C(NC(=O)Nc1cccc(C#N)c1)CC(C)(C)O2 (racemic) | 50.5 | 12.7
> 30 | COC(=O)Nc1ccc2c(c1)C(NC(=O)Nc1ccc(Cl)cc1)CC(C)(C)O2 (racemic) | 92.7 | 53.7
19.4 | CCOC(=O)Nc1ccc2c(c1)C(NC(=S)Nc1ccc(C#N)cc1)CC(C)(C)O2 (racemic) | 80.2 | 10.2
7.2 | CC(C)OC(=O)Nc1ccc2c(c1)C(NC(=S)Nc1ccc(C#N)cc1)CC(C)(C)O2 (stereo unspecified) | 86 | 14.8
> 30 | CCOC(=O)Nc1ccc2c(c1)C(NC(=O)Nc1ccc(C#N)cc1)CC(C)(C)O2 (racemic) | 79.5 | 17.4
6.5 | CC(C)(C)OC(=O)Nc1ccc2c(c1)C(NC(=O)Nc1ccc(C#N)cc1)CC(C)(C)O2 (racemic) | 53.4 | 5.8
 | CC1(C)Oc2ccc(C#N)cc2C(N2CCCC2=O)C1O (racemic) [CROMAKALIM] | 95.3 | 94.4

From ChEMBL document CHEMBL4715732, “4-Phenylureido/thioureido-substituted 2,2-dimethylchroman analogs of cromakalim bearing a bulky 'carbamate' moiety at the 6-position as potent inhibitors of glucose-sensitive insulin secretion” (Eur J Med Chem, 2016)
